Tests used:
[1] = Ratio of drug level in Sprague-Dawley rat brain to plasma at 10 mg/kg, ip; type: ADME, organism-based; details: read-out: BPR
Cannabinoid receptor 1 [2] = molecular target: T1, Cannabinoid receptor 1 (Homo sapiens, UniProt P21554); assay: Displacement of [3H]CP55940 from human CB1 receptor expressed in CHO cell membranes; type: cell-based
[3] = Permeability of compound across apical to basal compartment in PBS at pH 5.5 at 10 uM after 4 hrs by PAMPA; type: ADME; details: pH 5.5, 4 h
Outline: (§1)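 PAMPA kit per manufacturer; compound at 10 µM final added to the apical compartment in PBS at pH 5.5 or 7.4; incubated 4 h at room temperature; both compartments sampled and measured by LC–MS; percent apical-to-basal transport, mean of 3.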

[4] = Permeability of compound across apical to basal compartment in PBS at pH 7.4 at 10 uM after 4 hrs by PAMPA; type: ADME; details: pH 7.4, 4 h; outline: as §1
MDCK = assay: Permeability across apical to basolateral side of MDCK cell BBB penetration model expressing human mdr1 at 10 uM incubated for 1 hr by mass spectrometric analysis; type: ADME, cell-based, Canis lupus familiaris; details: dog
Outline: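 MDCK cells transfected with human MDR1 grown 4 days to confluence on Transwell-type filters in DMEM/F12 with 10% FBS and antibiotics. Compound added apically at 10 µM in HBSS with 25 mM glucose, HEPES pH 7.4; 1 h at 37 °C; apical and basal samples quantified by LC–MS/MS (MRM); percent apical-to-basal transport.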

Cannabinoid receptor 2 = Cannabinoid receptor 2 (Homo sapiens, UniProt P34972); assay: Displacement of [3H]CP55940 from human CB2 receptor expressed in CHO cell membranes
Sequence of Cannabinoid receptor 2 (P34972 whole entry): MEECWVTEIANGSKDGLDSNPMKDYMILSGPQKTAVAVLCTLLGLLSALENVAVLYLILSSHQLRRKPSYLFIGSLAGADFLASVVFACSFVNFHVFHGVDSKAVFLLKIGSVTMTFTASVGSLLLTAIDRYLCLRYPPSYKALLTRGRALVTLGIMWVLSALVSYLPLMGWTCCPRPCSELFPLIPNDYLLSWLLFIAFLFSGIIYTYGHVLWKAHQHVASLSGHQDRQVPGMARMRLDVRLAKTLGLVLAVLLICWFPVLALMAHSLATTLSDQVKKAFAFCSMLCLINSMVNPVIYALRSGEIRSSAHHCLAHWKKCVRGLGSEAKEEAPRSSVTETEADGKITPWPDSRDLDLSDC

Liver = assay: Stability of compound in human liver S9 fractions assessed as compound remaining at 10 uM incubated for 60 mins by mass spectrometric analysis; type: ADME, subcellular, Liver S9 fraction; details: s9, 1 h
Outline: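 Mixed-gender pooled human hepatic S9 at 1 mg/mL; compound at 10 µM final in 50 mM potassium phosphate pH 7.4, 3 mM MgCl2 with NADPH regenerating system (1 mM NADP, 5 mM glucose-6-phosphate, 1 unit/mL G6PDH); triplicates, 60 min; quenched with 3 volumes acetonitrile; LC–MS quantified against matrix standard curves; percent parent remaining.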

Homo sapiens = organism: Homo sapiens; assay: Selectivity ratio of Ki for human CB2 receptor to Ki for human CB1 receptor
Outline: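 Ki values from displacement of [³H]CP55940 in membranes of CHO cells overexpressing human CB1 or human CB2; ratio taken as Ki(CB2)/Ki(CB1). Binding was run only on compounds with apparent Ke <50 nM in the CB1 calcium assay.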

Cannabinoid receptor 1 [5] = molecular target: T1, Cannabinoid receptor 1; details: CHO-K1
[6] = Drug uptake in Sprague-Dawley rat brain at 10 mg/kg, po after 4 hrs by LC-MS/MS analysis; type: ADME, organism-based; details: read-out: Drug uptake
Outline: (§2)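 Male Sprague Dawley rats (10 weeks on arrival, acclimated; 12 weeks at dosing, n=3) given a single oral gavage bolus of 10 mg/kg in 90% corn oil/10% DMSO. Sacrificed 4 h post-dose; brain and plasma collected; parent compound quantified by LC–MS/MS; mean and SD reported.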

[7] = Ratio of drug level in Sprague-Dawley rat brain to plasma at 10 mg/kg, po after 4 hrs by LC-MS/MS analysis; type: ADME, organism-based; outline: as §2
Cannabinoid receptor 1 [8] = molecular target: T1, Cannabinoid receptor 1; assay: Inverse agonist activity at human CB1 receptor expressed in CHO cells assessed as increase in intracellular calcium mobilization after 90 secs by Calcein-4 AM-staining based FLIPR assay; type: functional, cell-based
[9] = Plasma concentration in Sprague-Dawley rat at 10 mg/kg, po after 4 hrs by LC-MS/MS analysis; type: ADME, organism-based; outline: as §2

T1 sequence (P21554 whole entry): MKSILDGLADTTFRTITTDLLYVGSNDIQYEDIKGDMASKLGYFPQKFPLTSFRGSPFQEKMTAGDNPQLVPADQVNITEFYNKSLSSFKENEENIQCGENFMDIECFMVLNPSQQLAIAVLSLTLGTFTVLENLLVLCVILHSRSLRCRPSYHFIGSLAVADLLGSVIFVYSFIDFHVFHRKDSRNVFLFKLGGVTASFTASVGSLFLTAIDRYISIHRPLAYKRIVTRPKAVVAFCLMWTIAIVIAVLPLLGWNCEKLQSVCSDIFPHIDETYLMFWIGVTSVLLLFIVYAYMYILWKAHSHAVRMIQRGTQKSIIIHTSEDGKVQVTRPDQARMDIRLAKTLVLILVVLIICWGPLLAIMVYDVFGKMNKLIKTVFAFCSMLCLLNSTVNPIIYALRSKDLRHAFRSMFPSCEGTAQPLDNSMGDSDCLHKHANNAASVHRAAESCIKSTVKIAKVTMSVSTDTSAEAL

| Compound | Kp [1] | Ki (Cannabinoid receptor 1 [2]) [µM] | permeability [3] [%] | permeability [4] [%] | permeability (MDCK) [%] | Ki (Cannabinoid receptor 2) [µM] | Stability (Liver) [%] | Ratio Ki (Homo sapiens) | Ke (Cannabinoid receptor 1 [5]) [nM] | concentration at 4 h [6] [ng/g] | BPR [7] [%] | EC50 (Cannabinoid receptor 1 [8]) [µM] | concentration at 4 h [9] [ng/mL] |
| --- | --- | --- | --- | --- | --- | --- | --- | --- | --- | --- | --- | --- | --- |
| Cc1c(C(=O)NC2CCN(C(=O)OC(C)(C)C)CC2)nn(-c2ccc(Cl)cc2Cl)c1-c1ccc(Cl)cc1 | < 0.04 | – | – | – | – | – | – | – | – | – | – | – | – |
| Cc1c(C(=O)NC2CCN(C(=O)c3ccccc3)CC2)nn(-c2ccc(Cl)cc2Cl)c1-c1ccc(Cl)cc1 | – | 0.0075 | 0.3 | 0.2 | < 1 | 1.73 | > 90 | 230 | – | – | – | – | – |
| Cc1c(C(=O)NC2CCN(C(=O)CC(C)C)CC2)nn(-c2ccc(Cl)cc2Cl)c1-c1ccc(Cl)cc1 | – | 0.0289 | 3.3 | 3.6 | 1 | 1.81 | 72 | 63 | – | – | – | – | – |
| Cn1c(=O)c2c(ncn2C)n(C)c1=O [CAFFEINE] | – | – | – | – | 80 | – | – | – | – | – | – | – | – |
| CCS(=O)(=O)N1CCC(NC(=O)c2nn(-c3ccc(Cl)cc3Cl)c(-c3ccc(Cl)cc3)c2C)CC1 | – | 0.0444 | 0.1 | 0.05 | < 1 | 4.41 | 68 | 99 | – | – | – | – | – |
| Cc1c(C(=O)N2CCC(NC(=O)NC(C)(C)C)(c3ccccc3)CC2)nn(-c2ccc(Cl)cc2Cl)c1-c1ccc(Cl)cc1 | < 0.04 | – | – | – | – | – | – | – | – | – | – | – | – |
| CCCCOC(=O)N1CCC(NC(=O)c2nn(-c3ccc(Cl)cc3Cl)c(-c3ccc(Cl)cc3)c2C)CC1 | – | – | – | – | – | – | – | – | 88 | – | – | – | – |
| Cc1c(C(=O)NC2CCN(S(=O)(=O)CCC(F)(F)F)CC2)nn(-c2ccc(Cl)cc2Cl)c1-c1ccc(Cl)cc1 | – | 0.0096 | 0.1 | 0.1 | < 1 | 4.72 | > 90 | 492 | – | – | – | – | – |
| Cc1c(C(=O)NC2CCN(C(=O)C(F)(F)F)CC2)nn(-c2ccc(Cl)cc2Cl)c1-c1ccc(Cl)cc1 | – | 0.0019 | 0.4 | 0.2 | < 1 | 1.04 | 74 | 548 | – | – | – | – | – |
| CCCCC(=O)N1CCC(NC(=O)c2nn(-c3ccc(Cl)cc3Cl)c(-c3ccc(Cl)cc3)c2C)CC1 | – | 0.0145 | 1.1 | 1.8 | < 1 | 1.78 | 72 | 123 | – | – | – | – | – |
| Cc1c(C(=O)NC2CCN(S(=O)(=O)CC(C)C)CC2)nn(-c2ccc(Cl)cc2Cl)c1-c1ccc(Cl)cc1 | – | 0.0435 | 0.1 | 0.2 | < 1 | 6.21 | > 90 | 143 | – | – | – | – | – |
| Cc1c(C(=O)NC2CCN(C(=O)OC(C)C)CC2)nn(-c2ccc(Cl)cc2Cl)c1-c1ccc(Cl)cc1 | – | 0.0064 | 0 | 0.1 | < 1 | 1.93 | 82 | 301 | – | – | – | – | – |
| Cc1c(C(=O)NC2CCN(S(=O)(=O)c3ccccc3)CC2)nn(-c2ccc(Cl)cc2Cl)c1-c1ccc(Cl)cc1 | – | 0.043 | 0.03 | 0.1 | < 1 | > 20 | > 90 | – | – | – | – | – | – |
| Cc1c(C(=O)NC2CCN(C(=O)C3CCCC3)CC2)nn(-c2ccc(Cl)cc2Cl)c1-c1ccc(Cl)cc1 | – | 0.0092 | 0.2 | 0.2 | < 1 | 2.5 | 62 | 271 | – | – | – | – | – |
| CCCOC(=O)N1CCC(NC(=O)c2nn(-c3ccc(Cl)cc3Cl)c(-c3ccc(Cl)cc3)c2C)CC1 | – | 0.00882 | 1.4 | 1.9 | < 1 | 1.54 | 66 | 175 | – | 69 | 15 | 0.02 | 455 |
